Results: ChEMBL document CHEMBL4513216, “Probing the Open Global Health Chemical Diversity Library for Multistage-Active Starting Points for Next-Generation Antimalarials” (ACS Infect Dis, 2020)

Assay: Toxicity liver stage against HepG2, at 10uM
Assay type: cell-based
Parameters: test concentration 10 uM, cell line HepG2-A16-CD81EGFP
Details: human, HepG2-A16-CD81EGFP cells; read-out: INHIBITION
Method in brief: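 Uninfected HepG2-A16-CD81EGFP cells, 3 × 10^3 per well, 1536-well, plated on prespotted compound at 10 μM final, parasite-free screening media added to match infected plates; puromycin 10 μM positive, DMSO 0.5% negative; run in parallel with 48 h PbLuc assay at 37 °C, 5% CO2; viability by CellTiter-Glo luminescence, normalized to controls.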

Row | SMILES | cytotoxicity at 10 µM
1 | O=C(c1ccnnc1)N1C[C@H]2CCC[C@@]2(COCC2CCOCC2)C1 | -3.04%
2 | Cc1ncc(CN2Cc3ccccc3OC3(CCC(CO)CC3)C2)cn1 (stereo not given) | 0.179%
3 | CN1CCN(C(=O)[C@H]2C[C@@H]3CN(c4ncc(F)cn4)C[C@@H]3N2C)CC1 | -136%
4 | CO[C@@H]1CC[C@H]2[C@H]1OCCN2S(=O)(=O)c1cn(C)cn1 | 5.32%
5 | Cc1cc(C)cc(S(=O)(=O)NCC2CNCCOC2)c1 (stereo not given) | -1.86%
6 | COc1ccc(Cn2nc(C(N)=O)ccc2=O)c(Cl)c1 | 10.2%
7 | Cc1ccccc1CN(C)C(=O)c1cc(C2CCCN2C)ccn1 (stereo not given) | -4.76%
8 | CN(Cc1ccc(F)cc1)CC1(O)CCN(C(=O)c2ccccn2)C1 (stereo not given) | -3%
9 | CCc1cn[nH]c1C1CCN(c2cc(C)c3ccc(OC)cc3n2)CC1 | 18.7%
10 | Cn1cc(C(=O)NC2CCN(Cc3ccn(C)c(=O)c3)CC2)cn1 | -16.7%
11 | CCN(Cc1ccc(O)c(C(=O)O)c1)CC1CCCO1 (stereo not given) | 3.9%
12 | Cc1ccsc1C(=O)Nc1cnn(CC(=O)NC2CCCC2)c1 | -1.65%
13 | O=C(NCC1OCCc2cn(CC3CC3)nc21)c1ccsc1 (stereo not given) | 6.69%
14 | CS(=O)(=O)NCc1cn2c(n1)CN(C(=O)c1ccc[nH]1)CC2 | 5.69%
15 | COc1ccc(-c2nccn2CC(O)CN2CCCC2)c(F)c1 (stereo not given) | 2.87%
16 | CC(C)CNC(=O)c1ccc(NC(=O)NC(C)c2ccccn2)cc1 (stereo not given) | 5.26%
17 | N[C@H]1CN(C(=O)c2ccccc2OCc2ccccc2)C[C@@H]1C1CC1 | -3.57%
18 | O=S(=O)(C1CC1)N1CCC[C@]2(C[C@@H](Oc3ccccn3)CO2)C1 | -144%
19 | Cc1nn(CCc2nnc(NCC(C)C)s2)c(C)c1Br | 1.91%
20 | NCc1ccnc(Oc2ccccc2)c1 | 2.87%
21 | Cc1cn(-c2ccccc2)nc1NS(=O)(=O)c1cc(C(=O)O)sc1C | -4.87%
22 | CNC(=O)C(CC(C)C)NC(=O)c1cccc(-c2n[nH]c(C)n2)c1 (stereo not given) | 9.04%
23 | Cc1cc(-c2cncnc2)ccc1OCC(N)=O | 8.07%
24 | O=C(C1CC1)N1CC[C@H](c2nnc(Cc3c[nH]c4ccccc34)o2)C1 | 4.09%
25 | CC(NC(=O)C(C)(C)C#N)c1ccc(OCC2CC2)c(F)c1 (stereo not given) | 2.31%
26 | O=C(NCCNc1ncccn1)C1CCN(C(=O)N2CCCC2)CC1 | -6.11%
27 | CCCOc1ccc(CNCCn2cccn2)cc1 | 9.66%
28 | Cc1nn(C)cc1CN(C)C(=O)c1ccncc1 | -5.51%

Row | SMILES | cytotoxicity at 10 µM
29 | C[C@@H]1CN(Cc2ccccc2)CCN1C(=O)NCc1nccs1 | -142%
30 | Cc1noc(C)c1CN1CC[C@@H]2O[C@@H](COCC3CC3)CC[C@@H]21 | 6.46%
31 | CC1c2ncc(CNC(=O)C3CC3)n2CCN1Cc1nccs1 (stereo not given) | -5.43%
32 | CN(C)[C@@H]1CN(Cc2ccc(O)cc2)C[C@H]1c1cn(C)c2ccccc12 | 2.39%
33 | CN1CCCC(c2ccc(N3CCOCC3)cn2)C1 (stereo not given) | -6.47%
34 | CCc1nc(C)ncc1C(=O)N1CC(=O)N(C)c2ccccc21 | 6.62%
35 | O=C(c1ccncc1)N1CCCC1c1nc(O)cc(-c2ccccn2)n1 (stereo not given) | -9.08%
36 | Cc1c(Br)cccc1CNC1(CCO)CCOCC1 | -10.7%
37 | Cn1cc(NC(=O)Cn2c(CS(C)(=O)=O)nc3ccccc32)cn1 | 1.31%
38 | CC(=O)N1CCN([C@@H]2CC[C@@H](NC(=O)c3ccc(C)nc3)[C@H]2O)CC1 | -3.08%
39 | Cc1cc(NC(=O)NC2CCN(C(C)C)CC2)c2ncccc2c1 | 9.67%
40 | CN(CC1COCCO1)c1ncnc2cc(F)ccc12 (stereo not given) | 0.613%
41 | CC(C)n1nc(CN2CCCC2=O)c2c1CN(C(=O)c1ccco1)C2 | 5.35%
42 | Cc1ccc(CN2CCN(CC3CC3)[C@@H]3CS(=O)(=O)C[C@@H]32)cc1C | 25.4%
43 | CCN1C[C@@H]2CN(C(=O)NCc3ccccc3)CCC[C@]2(C(=O)O)C1 | 3.47%
44 | O=C([C@H]1CCCO1)N1CCN(Cc2cccnc2)c2ncccc2C1 | 13.2%
45 | CN(C)c1ncc(NS(=O)(=O)c2ccc(OC(F)(F)F)cc2)cn1 | 11.9%
46 | Cc1c[nH]c(CN(C)C(=O)[C@@]23CNC[C@@H]2CN(c2ncccn2)C3)n1 | -2.4%
47 | CN(Cc1ccc(F)cc1C#N)CC(F)(F)F | 4.28%
48 | COC1COC2(CCN(C(=O)c3ccccc3F)CC2)C1 (stereo not given) | -92.4%
49 | CCN(CC)CCCN1CCN(c2nc(C)cnc2C)CC1 | -31%
50 | O=C(C1CCC1)N1CCC2(CCNCC2)C1 | -3.39%
51 | CNc1cc(CNC(=O)c2ccncc2)nc(-c2ccncc2)n1 | -7.16%
52 | CN1C(=O)CC2(CCN(S(=O)(=O)c3cccs3)CC2)c2ccccc21 | 1.86%
53 | CCCSc1ncc(CN2CCN(C)C(=O)C2C)cn1 (stereo not given) | 7.75%
54 | Clc1cccc2c1CCN(Cc1nc(CC3CC3)no1)C2 | 0.873%
55 | CCCSCC(=O)N1C[C@@H]2CC[C@H]1CN(c1ncccn1)C2 | 4.42%
